Calls of active or inactive are those of the source. The rule behind the calls is not given here.
Columns and labels:
[1] = AUC in monkey at 1 mg/kg, po; type: ADME, organism-based, Macaca mulatta; set-up: dose 1 mg/kg, route oral; settings: rhesus monkey, plasma
How it was run: (§1)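 Single 1 mg/kg dose given iv, sc or orally to Sprague-Dawley rats, dogs and monkeys; plasma concentrations followed over time (mean ± SEM, n = 3). Cmax, AUC, half-life, clearance and bioavailability calculated from the curves.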

[2] = Effect on canine cardiac Purkinje fiber repolarization measured as prolongation of action potential duration at 1 ug/mL; type: functional, Canis lupus familiaris
How it was run: (§2)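 Canine Purkinje fibers impaled with 3 M KCl microelectrodes. Fibers accepted with resting potential below -80 mV and APD 300-500 ms. Paced at BCL 2 s, then 800 and 400 ms. Two ascending concentrations applied, each after 25 min equilibration. APD90 measured at all three rates.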

[3] = biological target: T1, D(2) dopamine receptor (Homo sapiens, UniProt P14416); test: Agonist activity at human D2 receptor in HEK293 cells coexpressing G-alpha-qo5 by FLIPR relative to dopamine upto 10 uM; type: functional, cell-based
How it was run: (§3)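 Ca2+ flux by FLIPR in HEK cells cotransfected with the D2 receptor (human, ferret or rat) plus chimeric G protein Gqo5.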

[4] = Half life in monkey at 1 mg/kg, po; type: ADME, organism-based, Macaca mulatta; set-up: dose 1 mg/kg, route oral; settings: rhesus monkey, in vivo; how it was run: as §1
[5] = biological target: T2, D(4) dopamine receptor (Rattus norvegicus) (UniProt P30729); test: Agonist activity at rat D4 receptor in HEK293 cells co-expressing Galphaqo5 by FLIPR relative to dopamine; type: functional, cell-based
T2 sequence (whole entry): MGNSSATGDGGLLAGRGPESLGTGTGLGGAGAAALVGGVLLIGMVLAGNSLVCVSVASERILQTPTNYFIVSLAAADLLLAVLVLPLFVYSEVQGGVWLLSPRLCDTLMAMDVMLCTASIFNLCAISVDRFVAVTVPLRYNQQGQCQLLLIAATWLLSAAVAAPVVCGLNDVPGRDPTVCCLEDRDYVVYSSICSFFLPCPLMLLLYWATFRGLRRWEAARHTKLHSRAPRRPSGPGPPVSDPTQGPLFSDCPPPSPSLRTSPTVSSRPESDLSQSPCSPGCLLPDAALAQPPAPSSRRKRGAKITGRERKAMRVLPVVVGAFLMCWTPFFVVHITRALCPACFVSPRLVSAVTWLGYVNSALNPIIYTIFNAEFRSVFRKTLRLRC

[6] = Bioavailability in rat at 1 mg/kg, po; type: ADME, organism-based; settings: in vivo; how it was run: as §1
[7] = biological target: T3, D(4) dopamine receptor (Homo sapiens) (UniProt P21917); test: Activity at human D4.4 receptor in HEK293 cells co-expressing Galphaqo5 by FLIPR; type: functional, cell-based; settings: filed as agonist
T3 sequence (whole entry): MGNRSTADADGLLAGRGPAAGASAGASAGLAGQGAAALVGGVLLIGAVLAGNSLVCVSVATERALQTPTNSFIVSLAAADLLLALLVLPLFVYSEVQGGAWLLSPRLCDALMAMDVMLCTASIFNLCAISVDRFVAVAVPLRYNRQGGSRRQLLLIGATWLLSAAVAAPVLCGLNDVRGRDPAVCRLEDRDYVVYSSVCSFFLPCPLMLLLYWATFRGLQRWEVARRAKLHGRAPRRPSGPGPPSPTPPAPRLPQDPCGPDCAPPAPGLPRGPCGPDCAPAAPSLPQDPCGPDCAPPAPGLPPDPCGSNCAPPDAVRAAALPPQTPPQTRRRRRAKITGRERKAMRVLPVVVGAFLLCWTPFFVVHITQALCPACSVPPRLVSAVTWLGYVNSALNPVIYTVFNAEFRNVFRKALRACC

[8] = AUC in rat at 1 mg/kg, sc; type: ADME, organism-based; set-up: dose 1 mg/kg, route subcutaneous; settings: plasma; how it was run: as §1
[9] = biological target: Phosphodiesterase 1 (Homo sapiens) (UniProt P54750+Q01064+Q14123); test: Activity at PDE1 at 10 uM; type: protein assay
How it was run: (§4)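 Broad selectivity panel (over 70 receptors, ion channels and neuronal receptors, PDE1-6 included) run at a single 10 µM concentration.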

[10] = biological target: Phosphodiesterase 6 (Homo sapiens) (UniProt Q13956+P18545+P35913+O43924+P16499+P51160); test: Activity at PDE6 at 10 uM; type: protein assay; how it was run: as §4
[11] = Cmax in monkey at 1 mg/kg, po; type: ADME, organism-based, Macaca mulatta; set-up: dose 1 mg/kg, route oral; settings: rhesus monkey, in vivo; how it was run: as §1
[12] = Bioavailability in monkey at 1 mg/kg, po; type: ADME, organism-based, Macaca mulatta; settings: rhesus monkey, in vivo; how it was run: as §1
[13] = AUC in rat at 1 mg/kg, po; type: ADME, organism-based; set-up: dose 1 mg/kg, route oral; settings: plasma; how it was run: as §1
[14] = Bioavailability in rat at 1 mg/kg, sc; type: ADME, organism-based; settings: in vivo; how it was run: as §1
[15] = biological target: Phosphodiesterase 3 (Homo sapiens) (UniProt Q14432+Q13370); test: Activity at PDE3 at 10 uM; type: protein assay; how it was run: as §4
[16] = Cmax in rat at 1 mg/kg, po; type: ADME, organism-based; set-up: dose 1 mg/kg, route oral; settings: in vivo; how it was run: as §1
[17] = biological target: T1, D(2) dopamine receptor; test: Binding affinity to human D2S receptor
[18] = Cmax in rat at 1 mg/kg, sc; type: ADME, organism-based; set-up: dose 1 mg/kg, route subcutaneous; settings: in vivo; how it was run: as §1
[19] = Effect on canine cardiac Purkinje fiber repolarization measured as prolongation of action potential duration at 3 ug/mL; type: functional, Canis lupus familiaris; how it was run: as §2
[20] = biological target: D(3) dopamine receptor (Homo sapiens) (UniProt P35462); test: Agonist activity at human D3 receptor in HEK293 cells coexpressing G-alpha-qo5 by FLIPR upto 10 uM; type: functional, cell-based
[21] = biological target: T1, D(2) dopamine receptor; test: Displacement of [125I]7-OH-PIPAT from human D2L receptor expressed in HEK293 cell membrane; type: cell membranes
[22] = biological target: Phosphodiesterase 4 (Homo sapiens) (UniProt P27815+Q08499+Q07343+Q08493); test: Activity at PDE4 at 10 uM; type: protein assay; how it was run: as §4
[23] = Plasma clearance in iv dosed rat; type: ADME, organism-based; how it was run: as §1
[24] = biological target: cGMP-dependent 3',5'-cyclic phosphodiesterase (Homo sapiens) (UniProt O00408); test: Activity at PDE2 at 10 uM; how it was run: as §4
[25] = Agonist activity at ferret D4 receptor in HEK293 cells coexpressing G-alpha-qo5 by FLIPR relative to dopamine; type: functional, Mustela putorius furo
[26] = Bioavailability in dog at 1 mg/kg, po; type: ADME, organism-based, Canis lupus familiaris; settings: in vivo; how it was run: as §1
[27] = Agonist activity at ferret D4 receptor in HEK293 cells coexpressing G-alpha-qo5 by FLIPR; type: functional, cell-based, Mustela putorius furo; settings: Mustela putorius
How it was run: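 HEK cells cotransfected with ferret D4 receptor and chimeric G protein Gqo5, with receptor activation read as a calcium flux signal on FLIPR. EC50 is the concentration giving half-maximal activation.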

[28] = biological target: D(2) dopamine receptor (Rattus norvegicus) (UniProt P61169); test: Agonist activity at rat D2 receptor in HEK293 cells coexpressing G-alpha-qo5 by FLIPR relative to dopamine upto 10 uM; type: functional, cell-based; how it was run: as §3
[29] = tested on: Rattus norvegicus; test: Proerectile activity in rat measured as incidence of penile erection at 0.1 umol/kg, sc; type: functional
How it was run: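 Conscious male rats were given a single subcutaneous injection and observed for penile erections over the following 60 min. The read-out was the incidence of erections, expressed as % of animals ± SEM (n = 12–32 animals per group), with significance tested against controls. The value is the maximal incidence at the maximally effective dose.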

[30] = Half life in dog at 1 mg/kg, po; type: ADME, organism-based, Canis lupus familiaris; set-up: dose 1 mg/kg, route oral; settings: in vivo; how it was run: as §1
[31] = organism: Mustela putorius furo; test: Induction of emesis in ferret; type: functional, organism-based
[32] = biological target: T4, D(4) dopamine receptor (Rattus norvegicus, UniProt P30729); test: Agonist activity at rat D4 receptor in HEK293 cells coexpressing G-alpha-qo5 by FLIPR; type: functional, cell-based
T4 sequence (P30729 whole entry): T2 sequence (whole entry)

T1 sequence (P14416 whole entry): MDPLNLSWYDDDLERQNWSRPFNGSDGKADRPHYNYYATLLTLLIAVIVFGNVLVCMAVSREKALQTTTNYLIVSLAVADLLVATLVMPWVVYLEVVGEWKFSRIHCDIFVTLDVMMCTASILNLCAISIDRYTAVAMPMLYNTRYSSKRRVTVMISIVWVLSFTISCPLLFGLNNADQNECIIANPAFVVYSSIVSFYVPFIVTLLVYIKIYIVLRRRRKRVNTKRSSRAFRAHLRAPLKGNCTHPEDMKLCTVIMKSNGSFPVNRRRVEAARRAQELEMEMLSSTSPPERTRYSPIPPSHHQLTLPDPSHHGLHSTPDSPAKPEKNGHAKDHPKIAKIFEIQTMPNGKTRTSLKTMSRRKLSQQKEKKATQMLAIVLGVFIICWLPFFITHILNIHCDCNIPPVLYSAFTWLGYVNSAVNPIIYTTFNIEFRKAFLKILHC
Sequence of D(2) dopamine receptor (Rattus norvegicus) (P61169 whole entry): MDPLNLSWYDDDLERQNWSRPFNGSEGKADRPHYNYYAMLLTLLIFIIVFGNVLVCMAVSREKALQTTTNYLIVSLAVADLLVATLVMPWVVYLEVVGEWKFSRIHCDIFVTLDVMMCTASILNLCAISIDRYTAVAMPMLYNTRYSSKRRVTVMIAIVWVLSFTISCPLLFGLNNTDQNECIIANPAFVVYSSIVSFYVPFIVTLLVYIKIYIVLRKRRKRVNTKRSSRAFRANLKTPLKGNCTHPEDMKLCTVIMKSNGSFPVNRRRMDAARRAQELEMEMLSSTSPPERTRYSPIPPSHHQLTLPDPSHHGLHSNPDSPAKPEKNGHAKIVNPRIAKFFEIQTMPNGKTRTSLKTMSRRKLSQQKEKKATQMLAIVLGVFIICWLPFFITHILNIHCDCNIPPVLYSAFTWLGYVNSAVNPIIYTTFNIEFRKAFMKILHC
Sequence of D(3) dopamine receptor (Homo sapiens) (P35462 whole entry): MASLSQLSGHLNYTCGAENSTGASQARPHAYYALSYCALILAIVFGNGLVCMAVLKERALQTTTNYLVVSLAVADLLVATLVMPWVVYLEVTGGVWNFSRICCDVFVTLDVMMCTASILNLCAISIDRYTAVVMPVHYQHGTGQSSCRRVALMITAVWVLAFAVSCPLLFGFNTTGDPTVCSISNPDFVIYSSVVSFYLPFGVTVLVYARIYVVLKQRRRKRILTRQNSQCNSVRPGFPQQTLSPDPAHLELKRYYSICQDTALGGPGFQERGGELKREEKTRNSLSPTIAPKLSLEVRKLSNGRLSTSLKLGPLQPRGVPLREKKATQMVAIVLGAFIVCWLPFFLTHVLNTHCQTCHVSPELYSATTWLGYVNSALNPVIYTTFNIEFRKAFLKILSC
Sequence of cGMP-dependent 3',5'-cyclic phosphodiesterase (Homo sapiens) (O00408 whole entry): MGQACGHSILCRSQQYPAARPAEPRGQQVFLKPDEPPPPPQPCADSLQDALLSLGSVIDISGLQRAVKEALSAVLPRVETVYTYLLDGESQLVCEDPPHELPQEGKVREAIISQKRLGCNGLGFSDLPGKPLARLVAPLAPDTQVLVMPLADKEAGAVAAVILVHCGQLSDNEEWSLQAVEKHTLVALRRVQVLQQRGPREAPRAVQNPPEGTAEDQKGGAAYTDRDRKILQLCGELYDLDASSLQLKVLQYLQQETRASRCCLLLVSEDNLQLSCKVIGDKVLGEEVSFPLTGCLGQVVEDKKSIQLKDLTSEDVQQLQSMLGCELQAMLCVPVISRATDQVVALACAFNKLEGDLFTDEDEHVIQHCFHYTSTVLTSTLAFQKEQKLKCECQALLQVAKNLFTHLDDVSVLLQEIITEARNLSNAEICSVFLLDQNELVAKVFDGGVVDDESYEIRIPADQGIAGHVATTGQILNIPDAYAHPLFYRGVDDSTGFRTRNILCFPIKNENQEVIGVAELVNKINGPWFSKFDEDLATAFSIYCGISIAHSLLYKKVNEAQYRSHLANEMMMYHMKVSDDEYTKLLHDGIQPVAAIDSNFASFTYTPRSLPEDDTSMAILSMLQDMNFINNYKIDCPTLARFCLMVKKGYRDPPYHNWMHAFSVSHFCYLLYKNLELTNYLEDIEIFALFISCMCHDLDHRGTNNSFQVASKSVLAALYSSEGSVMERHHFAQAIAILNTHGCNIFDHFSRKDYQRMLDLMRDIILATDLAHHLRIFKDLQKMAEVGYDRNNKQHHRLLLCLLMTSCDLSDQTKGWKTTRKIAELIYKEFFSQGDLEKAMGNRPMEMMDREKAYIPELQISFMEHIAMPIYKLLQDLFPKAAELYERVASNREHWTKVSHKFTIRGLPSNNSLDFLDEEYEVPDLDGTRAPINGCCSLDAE

AUC [1]: 2280 ng·h/mL
Activity [3]: inactive
half-life [4]: 120 min
Efficacy [5]: 78%
bioavailability [6]: 68%
Activity [7]: Agonist
AUC [8]: 1140 ng·h/mL
Activity [9]: inactive
Activity [10]: inactive
Cmax [11]: 660 ng/mL
bioavailability [12]: 91%
AUC [13]: 922 ng·h/mL
bioavailability [14]: 84%
Activity [15]: inactive
Cmax [16]: 417 ng/mL
Ki [17]: > 10 µM
Cmax [18]: 465 ng/mL
Activity [20]: inactive
Ki [21]: > 10 µM
Activity [22]: inactive
clearance [23]: 12.3 mL/min/kg
Activity [24]: inactive
bioavailability [26]: 85%
EC50 [27]: 160 nM
Activity [28]: inactive
half-life [30]: 126 min
EC50 [32]: 93 nM
Compound: Cc1cccc(C(=O)NCN2CCC(c3cccc[n+]3[O-])CC2)c1
Activity [2]: 0.6%
Activity [19]: 4.3%
Efficacy [25]: 76%
Activity [29]: 75%
Activity [31]: inactive

Reference: ChEMBL document CHEMBL1137302 (J Med Chem, 2006)
